Converted amounts (≈) assume the structure as drawn.
Tests used:
Tubulin = assay type: protein-complex assay
DNA topoisomerase II [1] = target: T1, DNA topoisomerase II (Homo sapiens, UniProt P11388+Q02880); test: In vitro inhibitory activity at 100 uM against topoisomerase II measured as ATP-dependent unknotting of P4 DNA compared to enzyme and DNA control.; assay type: protein assay
[2] = target: T2, DNA topoisomerase 1 (Homo sapiens) (UniProt P11387); test: In vitro inhibitory activity at 100 uM against topoisomerase I measured as ATP-independent relaxation of supercoiled plasmid DNA compared to enzyme and DNA control.
T2 sequence (whole entry): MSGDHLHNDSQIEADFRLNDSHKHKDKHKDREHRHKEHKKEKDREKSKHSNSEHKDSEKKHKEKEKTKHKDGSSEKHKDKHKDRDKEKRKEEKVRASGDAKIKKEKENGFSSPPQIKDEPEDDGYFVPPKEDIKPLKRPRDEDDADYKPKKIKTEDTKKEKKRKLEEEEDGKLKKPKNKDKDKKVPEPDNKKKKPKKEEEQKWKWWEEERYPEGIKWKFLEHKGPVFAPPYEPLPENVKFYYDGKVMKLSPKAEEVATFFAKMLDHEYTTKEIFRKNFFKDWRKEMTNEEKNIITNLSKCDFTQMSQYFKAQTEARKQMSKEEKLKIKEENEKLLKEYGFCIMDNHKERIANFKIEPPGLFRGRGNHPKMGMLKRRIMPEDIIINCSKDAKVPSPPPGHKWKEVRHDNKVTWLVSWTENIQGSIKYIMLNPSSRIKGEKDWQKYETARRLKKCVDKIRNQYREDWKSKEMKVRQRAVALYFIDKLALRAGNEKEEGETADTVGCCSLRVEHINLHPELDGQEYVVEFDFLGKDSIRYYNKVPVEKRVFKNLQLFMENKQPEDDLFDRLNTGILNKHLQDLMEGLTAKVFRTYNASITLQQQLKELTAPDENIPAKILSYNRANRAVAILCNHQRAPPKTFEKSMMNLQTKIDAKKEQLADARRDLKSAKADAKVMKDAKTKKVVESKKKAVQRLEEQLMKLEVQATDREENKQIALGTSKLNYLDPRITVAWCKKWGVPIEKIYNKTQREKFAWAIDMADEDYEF

CAKI-1 [3] = test: In vitro percent inhibition of CAKI-1, Kidney carcinoma; assay type: functional, Homo sapiens; design: concentration or dose not given beside the values
CAKI-1 [4] = test: In vitro growth inhibition of CAKI-1, Kidney carcinoma; assay type: functional, cell-based; details: Homo sapiens
In short: (§1)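 Human tumor lines screened in-house: KB, A549, MCF-7, CAKI-1 and SK-MEL-2. Read-out was SRB staining with absorbance at 562 nm.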

A549 [5] = test: In vitro percent inhibition of A549, lung carcinoma; assay type: functional, Homo sapiens
KB = test: In vitro growth inhibition of KB, epidermoid carcinoma of the nasopharynx.; assay type: functional, cell-based; details: Homo sapiens
In short: as §1

MCF7 [6] = test: In vitro growth inhibition of MCF-7, breast adenocarcinoma.; assay type: functional, cell-based; details: Homo sapiens
In short: as §1

MCF7 [7] = test: In vitro percent inhibition of MCF-7, breast adenocarcinoma.; assay type: functional, Homo sapiens
SK-MEL-2 [8] = test: In vitro growth inhibition of SK-MEL-2, malignant melanoma.; assay type: functional, cell-based; details: Homo sapiens
In short: as §1

A549 [9] = test: In vitro growth inhibition of A549, lung carcinoma; assay type: functional, cell-based; details: Homo sapiens
In short: as §1

DNA topoisomerase II [10] = target: T1, DNA topoisomerase II; test: (§2) In vitro activity against mammalian topoisomerase II measured as ATP-dependent unknotting of P4 DNA compared to enzyme and DNA control; assay type: protein assay
In short: (§3)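 Topo II inhibition read as ATP-dependent unknotting of P4 DNA, compared with enzyme-only and DNA-only control reactions.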

MCF7 [11] = test: In vitro percent inhibition of MCF-7, breast adenocarcinoma.; Range 23-48; assay type: functional, Homo sapiens
SK-MEL-2 [12] = test: In vitro percent inhibition of SK-MEL-2 cells, malignant melanoma.; Range 26-41; assay type: functional, Homo sapiens
A549 [13] = test: In vitro percent inhibition of A549, lung carcinoma.; Range 18-43
A549 [14] = test: In vitro growth inhibition of A549, lung carcinoma.; assay type: functional, cell-based; details: Homo sapiens
In short: as §1

CAKI-1 [15] = test: In vitro percent inhibition of CAKI-1, Kidney carcinoma; Range 12-38; assay type: functional, Homo sapiens
SK-MEL-2 [16] = test: In vitro percent inhibition of SK-MEL-2 cells, malignant melanoma.; assay type: functional, Homo sapiens; design: concentration or dose not given beside the values
A549 [17] = test: In vitro percent inhibition of A549, lung carcinoma.; assay type: functional, Homo sapiens
CAKI-1 [18] = test: In vitro percent inhibition of growth of CAKI-1, Kidney carcinoma; assay type: functional, Homo sapiens
DNA topoisomerase II [19] = target: T1, DNA topoisomerase II; test: as §2; assay type: protein assay; details: concentration not given here
In short: as §3

SK-MEL-2 [20] = test: In vitro percent inhibition of growth of SK-MEL-2, malignant melanoma; assay type: functional, Homo sapiens
SK-MEL-2 [21] = test: In vitro growth inhibition of SK-MEL-2, malignant melanoma; assay type: functional, cell-based; details: Homo sapiens
In short: as §1

[22] = target: T2, DNA topoisomerase 1 (Homo sapiens); test: In vitro inhibition against topoisomerase I activity Measured as ATP independent relaxation of supercoiled plasmid DNA compared to enzyme and DNA control reaction relative to Camptothecin (100 uM)
In short: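 Topo I inhibition read as ATP-independent relaxation of supercoiled plasmid DNA, compared with enzyme and DNA control reactions. Camptothecin at 100 μM was the positive control.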

Row | IC50 (Tubulin) [µM] | inhibition (DNA topoisomerase II [1]) [%] | inhibition [2] [%] | EC50 (KB) [µg/mL] | EC50 (MCF7 [6]) [µg/mL] | EC50 (SK-MEL-2 [8]) [µg/mL] | EC50 (A549 [14]) [µg/mL] | SMILES | EC50 (CAKI-1 [4]) [µg/mL] | other results
1 | > 40 | 100 | 0 | – | – | – | – | CSc1ccc2c(cc1=O)[C@@H](NC(=O)c1ccc(F)cc1)CCc1cc(O)c(O)c(O)c1-2 | – | –
2 | > 40 | 100 | 0 | – | – | – | – | CSc1ccc2c(cc1=O)[C@@H](NC(=O)c1ccc(Cl)cc1)CCc1cc(O)c(O)c(O)c1-2 | – | –
3 | > 40 | 100 | 0 | – | – | – | – | CCCCCC(=O)N[C@H]1CCc2cc(O)c(O)c(O)c2-c2ccc(SC)c(=O)cc21 | – | –
4 | > 40 | 0 | 0 | – | – | – | – | CSc1ccc2c(cc1=O)[C@@H](NC(=O)c1ccc(NC(=O)C34CCC(C)(C(=O)O3)C4(C)C)cc1)CCc1cc(O)c(O)c(O)c1-2 (some centres not stated) | – | –
5 | > 40 | 100 | 0 | – | – | – | – | CSc1ccc2c(cc1=O)[C@@H](NC(=O)c1cccc([N+](=O)[O-])c1)CCc1cc(O)c(O)c(O)c1-2 | – | –
6 | > 40 | 100 | < 100 | 7.7 (≈ 16 µM) | > 9.6 | > 9.6 | > 9.6 | CSc1ccc2c(cc1=O)[C@@H](NC(=O)c1ccc([N+](=O)[O-])cc1)CCc1cc(O)c(O)c(O)c1-2 | > 9.6 | Inhibition (CAKI-1 [3]): 20%; Inhibition (MCF7 [7]): 38%; Inhibition (SK-MEL-2 [16]): 0%; Inhibition (A549 [17]): 36%
7 | > 40 | 100 | 0 | – | – | – | – | CSc1ccc2c(cc1=O)[C@@H](NC(=O)c1ccccc1[N+](=O)[O-])CCc1cc(O)c(O)c(O)c1-2 | – | –

The next lines start with the molecule.

Row | SMILES | IC50 (Tubulin) [µM] | inhibition (DNA topoisomerase II [1]) [%] | inhibition [2] [%] | EC50 (KB) [µg/mL] | EC50 (MCF7 [6]) [µg/mL] | EC50 (SK-MEL-2 [8]) [µg/mL] | EC50 (A549 [14]) [µg/mL] | EC50 (CAKI-1 [4]) [µg/mL] | other results
8 | CSc1ccc2c(cc1=O)[C@@H](NC(=O)c1ccc([N+](=O)[O-])cc1)CCc1cc(OC(=O)C(C)C)c(OC(=O)C(C)C)c(OC(=O)C(C)C)c1-2 | > 40 | 0 | 0 | 25.5 (≈ 36.9 µM) | > 27.6 | 27.6 (≈ 40 µM) | – | > 27.6 | Inhibition (CAKI-1 [3]): 17%; Inhibition (A549 [5]): 19%; Inhibition (MCF7 [7]): 43%; EC50 (A549 [9]): > 27.6 µg/mL
9 | COc1c(O)c(O)cc2c1-c1ccc(SC)c(=O)cc1[C@@H](NC(C)=O)CC2 | – | – | – | – | – | – | – | – | IC50 (DNA topoisomerase II [10]): 38 µM
10 | CSc1ccc2c(cc1=O)[C@@H](NC(=O)C13CCC(C)(C(=O)O1)C3(C)C)CCc1cc(O)c(O)c(O)c1-2 (some centres not stated) | > 40 | 0 | 0 | – | – | – | – | – | –
11 | CSc1ccc2c(cc1=O)[C@@H](NC(=O)c1ccc([N+](=O)[O-])cc1)CCc1cc(OC(C)=O)c(OC(C)=O)c(OC(C)=O)c1-2 | > 40 | 0 | 0 | 2.7 (≈ 4.45 µM) | > 0.15 | > 0.3 | > 0.15 | > 0.3 | Inhibition (MCF7 [11]): 23%; Inhibition (SK-MEL-2 [12]): 26%; Inhibition (A549 [13]): 18%; Inhibition (CAKI-1 [15]): 12%
12 | COc1cc2c(c(OC)c1OC)-c1ccc(OC)c(=O)cc1[C@@H](NC(C)=O)CC2 [COLCHICINE] | – | – | – | 0.002 (≈ 0.00501 µM) | > 0.4 | 0.008 (≈ 0.02 µM) | 0.022 (≈ 0.0551 µM) | 0.4 (≈ 1 µM) | –
13 | COC(=O)Oc1cc2c(c(OC(=O)OC)c1OC(=O)OC)-c1ccc(SC)c(=O)cc1[C@@H](NC(=O)c1ccc([N+](=O)[O-])cc1)CC2 | > 40 | – | – | 6.5 (≈ 9.93 µM) | 13.1 (≈ 20 µM) | – | 24.2 (≈ 37 µM) | > 26.2 | Inhibition (CAKI-1 [18]): 38%; inhibition (DNA topoisomerase II [19]): 0%; Inhibition (SK-MEL-2 [20]): 44%; EC50 (SK-MEL-2 [21]): > 26.2 µg/mL; inhibition [22]: 0%

From ChEMBL document CHEMBL1131236, “Antitumor agents. 185. Synthesis and biological evaluation of tridemethylthiocolchicine analogues as novel topoisomerase II inhibitors” (J Med Chem, 1998)
